The source of these data is the array DNA melting data of Ke et al. (doi:10.1101/2024.01.08.574731).

Series [1] is described as follows: melting temperature; fluorescence melt of hairpins on a sequencing array, two-state fit, raised by 9.35 °C to match UV melts. The following applies: sodium 0.088 M. The method in brief:
(§1)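 Folding enthalpy and melting temperature were estimated with bootstrapped two-state fits and combined across four replicates by inverse-variance weighting, with fitted temperatures raised by 9.35 °C to match UV melts. The data were Cy3 fluorescence of library hairpins, with annealed Cy3 and quencher oligos, on a sequenced MiSeq flow cell in 50 mM Na-HEPES pH 8.0, 25 mM NaCl, imaged in 2.5 °C steps up to 60 °C and normalised to pre-quench Cy3 and control constructs.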

Series [2] can be described thus: folding enthalpy; higher = less favourable; fluorescence melt of hairpins on a sequencing array, two-state fit. As to conditions: sodium 0.088 M. Summed up:
as §1

Turning to GCGAGACGTCGC ((((....)))), in series [1], the Tm is 52.9 °C. The folding enthalpy in series [2] was -8.79 kcal/mol.

With GTTTCCGAAAGGACGAAC ((((((....)))..))), the Tm in series [1] was determined as 21.9 °C. The folding enthalpy in series [2] is -9.15 kcal/mol.

As to GTCTGTGGAAACACGGAC (((.(((....))).))), the Tm in series [1] was found to be 53 °C. Further, in series [2], the folding enthalpy is -34.9 kcal/mol.

Regarding AGAAGCAGAAATGGTTCT ((((.((....)).)))), the Tm in series [1] amounted to 34.5 °C. For the same sequence, in series [2], the folding enthalpy is -27.4 kcal/mol.

GCAAGCGAAAGCTACTGC ((((((....)))..))): in series [1], the Tm was found to be 37.3 °C. Also, the folding enthalpy in series [2] was -13.2 kcal/mol.

Take GCAATCGAAAGATAGTGC ((((((....)))..))): the Tm in series [1] came out at 32 °C. In addition, the folding enthalpy in series [2] is -22.9 kcal/mol.

As to GCATCGCGAAAGCGGGGC ((..(((....)))..)), the Tm in series [1] worked out at 63.1 °C. In series [2], the folding enthalpy is -22.2 kcal/mol.

As to GGCGCAGCGAAAGCTGCC (((..(((....)))))), the Tm in series [1] was determined as 52.6 °C. Also, in series [2], the folding enthalpy was -6.91 kcal/mol.

As for GGGTGAGCGAAAGCTCCC (((..(((....)))))), the Tm in series [1] was found to be 49.1 °C. In series [2], the folding enthalpy was -12.6 kcal/mol.

GGGTCCGAAAGGAGCCC ((((((....))).))): the Tm in series [1] was 68.5 °C. Besides, the folding enthalpy in series [2] was -15.6 kcal/mol.

For GCGGCGCTCCGC ((((....)))), in series [1], the Tm was determined as 63.4 °C. In addition, the folding enthalpy in series [2] is -14.3 kcal/mol.

Consider GGTTAGGGAAACCTAACC (((((((....))))))), for which the Tm in series [1] was found to be 58.3 °C. Besides, the folding enthalpy in series [2] is -46.4 kcal/mol.

GATCTGGCGCAGATC ((((((...)))))): in series [1], the Tm worked out at 47.5 °C. In series [2], the folding enthalpy was -27.4 kcal/mol.

As to GACTAAGGAAACTTAGCC (.(((((....))))).), the Tm in series [1] came out at 31.3 °C. Besides, the folding enthalpy in series [2] was -20.4 kcal/mol.

On to AGTATGAAAATACT (((((....))))), for which the Tm in series [1] was 32 °C. The folding enthalpy in series [2] was -15.2 kcal/mol.

GATCTAAGGGTAGATC ((((((....)))))): the Tm in series [1] is 35.3 °C. The folding enthalpy in series [2] was -25.1 kcal/mol.

For the sequence GCTCTGCGAAAGCAACGC ((..(((....)))..)), the Tm in series [1] is 31.8 °C. The folding enthalpy in series [2] is -9.7 kcal/mol.

Take GATCACCGCGTGATC ((((((...)))))): the Tm in series [1] is 61.9 °C. Moreover, the folding enthalpy in series [2] was -35.6 kcal/mol.

As for GTTAGAGGAAACTCTGAC ((.((((....)))).)), the Tm in series [1] stood at 37.1 °C. Besides, the folding enthalpy in series [2] was -31.4 kcal/mol.

For the sequence GCAGCCGAAAGGCTATGC ((((((....)))..))), in series [1], the Tm was found to be 47.4 °C. For the same sequence, the folding enthalpy in series [2] is -14 kcal/mol.

For GTTTCAACGAAAGTTAAC (((..(((....)))))), the Tm in series [1] was 35.5 °C. In addition, in series [2], the folding enthalpy was -15.8 kcal/mol.

Regarding GTGCTAGGAAACTAGTGC (..((((....))))..), the Tm in series [1] worked out at 39.1 °C. For the same sequence, in series [2], the folding enthalpy is -30.2 kcal/mol.

Take GCGCCTTCGAAAGAACGC (((..(((....)))))): the Tm in series [1] was found to be 38.6 °C. Besides, the folding enthalpy in series [2] was -19.2 kcal/mol.

Consider GTACGCGAAAGCGGTTAC ((((((....)))..))), for which the Tm in series [1] is 32.7 °C. For the same sequence, in series [2], the folding enthalpy was -8.32 kcal/mol.

GATCTTAAAGAAGATC ((((((....)))))): the Tm in series [1] worked out at 34.8 °C. Also, in series [2], the folding enthalpy is -16.8 kcal/mol.

On to GCCCATGGAAACGTGGGC (((((.(....).))))), for which the Tm in series [1] was found to be 59 °C. The folding enthalpy in series [2] was -38.2 kcal/mol.

As for CACAGGAAACTGTG (((((....))))), the Tm in series [1] stood at 50.2 °C. In addition, in series [2], the folding enthalpy was -21 kcal/mol.

GCCCATCGAAAGATGGC (((.(((....)))))): the Tm in series [1] stood at 56.1 °C. In addition, the folding enthalpy in series [2] is -14 kcal/mol.

In the case of GTGCATGCGAAAGCACAC (((..(((....)))))), in series [1], the Tm was determined as 46.3 °C. Also, the folding enthalpy in series [2] was -12.2 kcal/mol.

As for GATCCACCTCTGGATC ((((((....)))))), in series [1], the Tm stood at 49 °C. Further, in series [2], the folding enthalpy is -33 kcal/mol.

For GGATGGGGAAACCCATCC (((((((....))))))), the Tm in series [1] is 66.4 °C. In addition, the folding enthalpy in series [2] was -46.7 kcal/mol.

In the case of GAAGATGGAAACATTTTC (((.(((....))).))), the Tm in series [1] turned out to be 30.4 °C. The folding enthalpy in series [2] is -21.9 kcal/mol.

For GCATACGAAAGTACCTGC ((((((....)))..))), in series [1], the Tm was 26.6 °C. In addition, the folding enthalpy in series [2] is -13.2 kcal/mol.

In the case of GACGGGCGAAAGCCGGTC (((.(((....))).))), in series [1], the Tm turned out to be 65.5 °C. In addition, the folding enthalpy in series [2] is -25.9 kcal/mol.

In the case of GTATGCGAAAGCACTAC ((((((....))).))), the Tm in series [1] was determined as 37.3 °C. For the same sequence, the folding enthalpy in series [2] is -13.2 kcal/mol.

Consider GACTCTGGAAACAGAGCC (.(((((....))))).), for which the Tm in series [1] was determined as 43 °C. Moreover, the folding enthalpy in series [2] is -18.3 kcal/mol.

Take GCACTGCGAAAGCGATGC (((..((....))..))): the Tm in series [1] was 45 °C. Besides, the folding enthalpy in series [2] is -19.7 kcal/mol.
